Test results from PMC4415995 (Advances in Therapy, 2015).
pIC50: −log10 of the molar value. Where two headings read alike, the source gives them in different places. Marks after values point to notes of the source that are not given here.

Experiments:
[1] = tested on: Japanese patients with T2DM; conditions: cited from earlier work
SGLT2 = conditions: read-out: 50% inhibitory concentration (IC50); cited from earlier work
[2] = tested on: Japanese patients with T2DM; assay: Sigmoid E max model regression of change in UGE on plasma luseogliflozin AUC; assay type: in vivo, human
[3] = tested on: Japanese patients with T2DM; assay: Adverse events, 7-day once-daily dosing; assay type: in vivo, human; conditions: for ALT increased / Blood urine present / Constipation / Dermatitis contact / Diarrhea / Headache / Pruritus / γ-GTP increased: N = 8
In short: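 Randomized, single-blind, placebo-controlled, parallel-group study in Japanese T2DM outpatients (HbA1c 6.9–10.5%, FPG ≥126 mg/dL, stable diet 4 weeks, age 20–74 y). Test compound 0.5, 1, 2.5 or 5 mg or placebo was given orally once daily for 7 days before breakfast. Safety set was all dosed patients. AEs were coded in MedDRA 12.1 and graded mild/moderate/severe, with drug relation judged by the investigator. Labs, vital signs, body weight and ECG were also recorded.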

[4] = tested on: Japanese patients with T2DM; assay: Urinary glucose excretion; assay type: in vivo, human
In short: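 Dosing was once daily, 0.5–5 mg or placebo, before a standardized ~600 kcal breakfast. Read-outs were 24-h cumulative UGE, total UGE and per-interval UGE rate, plus change from Day −1. LS mean difference vs placebo with 95% CI.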

CCOc1ccc(Cc2cc([C@@H]3S[C@H](CO)[C@@H](O)[C@H](O)[C@H]3O)c(OC)cc2C)cc1 [Luseogliflozin, (1S)-1,5-anhydro-1-[5-(4-ethoxybenzyl)-2-methoxy-4-methylphenyl]-1-thio-D-glucitol]
incidence of hypoglycemia ([1]; 0.5 mg, Phase II, 1/60): 1.7% | incidence of AEs related to genital infection ([1]; 2.5 mg, Phase III, 1/79): 1.3% | incidence of hypoglycemia ([1]; 2.5 mg, Phase III, 1/79): 1.3% | incidence of pollakiuria ([1]; 2.5 mg, Phase III, 2/79): 2.5% | incidence of AEs related to renal function ([1]; 2.5 mg, Phase III, 6/79): 7.6% | body weight change ([1]; 2.5 mg, over 24 weeks of treatment): -2.70 kg | incidence of hypoglycemia ([1]; 5 mg, Phase II, 1/54): 1.9% | episodes of volume depletion ([1]; Phase III study): no episodes | pIC50 (SGLT2): 8.65 | UGE as share of the maximal UGE value estimated using the E max model ([2]; 5 mg OD, after 7 days): approximately 85% | E max (maximum change in UGE), estimate (95% CI) ([2]; values on Day 1 and 7): 119 g/day | ALT increased ([3]; 0.5 mg OD for 7 days): 0 number of subjects | Blood urine present ([3]; 0.5 mg OD for 7 days): 0 number of subjects | Constipation ([3]; 0.5 mg OD for 7 days): 1 number of subjects | Dermatitis contact ([3]; 0.5 mg OD for 7 days): 0 number of subjects | Diarrhea ([3]; 0.5 mg OD for 7 days): 1 number of subjects | Headache ([3]; 0.5 mg OD for 7 days): 1 number of subjects | Pruritus ([3]; 0.5 mg OD for 7 days): 1 number of subjects | γ-GTP increased ([3]; 0.5 mg OD for 7 days): 0 number of subjects | ALT increased ([3]; 1 mg OD for 7 days): 0 number of subjects | Blood urine present ([3]; 1 mg OD for 7 days): 0 number of subjects | Constipation ([3]; 1 mg OD for 7 days): 0 number of subjects | Dermatitis contact ([3]; 1 mg OD for 7 days): 1 number of subjects | Diarrhea ([3]; 1 mg OD for 7 days): 0 number of subjects | Headache ([3]; 1 mg OD for 7 days): 0 number of subjects | Pruritus ([3]; 1 mg OD for 7 days): 0 number of subjects | γ-GTP increased ([3]; 1 mg OD for 7 days): 0 number of subjects | ALT increased ([3]; 2.5 mg OD for 7 days): 1 number of subjects | Blood urine present ([3]; 2.5 mg OD for 7 days): 0 number of subjects | Constipation ([3]; 2.5 mg OD for 7 days): 0 number of subjects | Dermatitis contact ([3]; 2.5 mg OD for 7 days): 0 number of subjects | Diarrhea ([3]; 2.5 mg OD for 7 days): 0 number of subjects | Headache ([3]; 2.5 mg OD for 7 days): 0 number of subjects | Pruritus ([3]; 2.5 mg OD for 7 days): 0 number of subjects | γ-GTP increased ([3]; 2.5 mg OD for 7 days): 1 number of subjects | ALT increased ([3]; 5 mg OD for 7 days): 0 number of subjects | Blood urine present ([3]; 5 mg OD for 7 days): 1 number of subjects | Constipation ([3]; 5 mg OD for 7 days): 0 number of subjects | Dermatitis contact ([3]; 5 mg OD for 7 days): 0 number of subjects | Diarrhea ([3]; 5 mg OD for 7 days): 0 number of subjects | Headache ([3]; 5 mg OD for 7 days): 1 number of subjects | Pruritus ([3]; 5 mg OD for 7 days): 0 number of subjects | γ-GTP increased ([3]; 5 mg OD for 7 days): 0 number of subjects | episodes of hypoglycemia ([3]; 0.5-5 mg OD for 7 days): no episodes | serious AEs or AEs leading to discontinuation ([3]; 0.5-5 mg OD for 7 days): no serious AEs | severity of adverse events ([3]; 0.5-5 mg OD for 7 days): mild | urinary tract/genital infection ([3]; 0.5-5 mg OD for 7 days): no episodes | UGE0–24h ([4]; 0.5 mg OD, Day 1): 81.5 ± 33.2 g | UGE0–24h LS mean difference vs placebo (95% CI) ([4]; 0.5 mg OD, Day 1): 46.4 (32.9, 60.0)* g | Least-squares mean difference in 24-h UGE vs placebo ([4]; 0.5 mg OD, Day 7): 49.2 g/day | UGE0–24h ([4]; 0.5 mg OD, Day 7): 81.7 ± 30.1 g | UGE0–24h LS mean difference vs placebo (95% CI) ([4]; 0.5 mg OD, Day 7): 49.2 (27.9, 70.5)* g | UGE0–24h LS mean difference vs placebo (95% CI) ([4]; 0.5 mg OD, Day 7, listed as luseogliflozin): 49.2 g | UGE0–24h ([4]; 1 mg OD, Day 1): 75.1 ± 23.3 g | UGE0–24h LS mean difference vs placebo (95% CI) ([4]; 1 mg OD, Day 1): 58.9 (45.7, 72.1)* g | Least-squares mean difference in 24-h UGE vs placebo ([4]; 1 mg OD, Day 7): 66.5 g/day | UGE0–24h ([4]; 1 mg OD, Day 7): 85.3 ± 18.8 g | UGE0–24h LS mean difference vs placebo (95% CI) ([4]; 1 mg OD, Day 7): 66.5 (45.8, 87.1)* g | UGE0–24h LS mean difference vs placebo (95% CI) ([4]; 1 mg OD, Day 7, listed as luseogliflozin): 66.5 g | UGE0–24h ([4]; 2.5 mg OD, Day 1): 139 ± 31.1 g | UGE0–24h LS mean difference vs placebo (95% CI) ([4]; 2.5 mg OD, Day 1): 91.7 (78.1, 105)* g | Least-squares mean difference in 24-h UGE vs placebo ([4]; 2.5 mg OD, Day 7): 89.4 g/day | UGE0–24h ([4]; 2.5 mg OD, Day 7): 131 ± 29.9 g | UGE0–24h LS mean difference vs placebo (95% CI) ([4]; 2.5 mg OD, Day 7): 89.4 (68.2, 111)* g | UGE0–24h LS mean difference vs placebo (95% CI) ([4]; 2.5 mg OD, Day 7, listed as luseogliflozin): 89.4 g | energy loss equivalent to the increase in UGE ([4]; 5 mg OD): approximately 400 kcal | increase in UGE ([4]; 5 mg OD): about 100 g glucose/day | UGE0–24h ([4]; 5 mg OD, Day 1): 116 ± 29.0 g | UGE0–24h LS mean difference vs placebo (95% CI) ([4]; 5 mg OD, Day 1): 101 (87.6, 114)* g
